Measurements of several laboratories.
Lines come from different studies, so protocols differ.
Oprm1: Mu-type opioid receptor (Oprm1, Rattus norvegicus, UniProt P33535)

SMILES	target	test	setting	quantity	result
Cc1nn(C)cc1-c1nc2c(N3CCN(Cc4ccc(Cl)cc4)CC3)c(Cl)cnc2[nH]1	Mast/stem cell growth factor receptor Kit (KIT, Homo sapiens, UniProt P10721, D816H)	binding, competition with immobilised ligand	1 µM	remaining binding	71%
OC[C@H]1CNCCN1C[C@@H]1CCCN1C[C@H](CC1CCCCC1)N1CCN(CCc2ccc(Cl)c(Cl)c2)[C@H](Cc2ccc(O)cc2)C1	Oprm1	ligand displacement, radioligand	0.5 µM, 1 h, pH 7.5, cell membranes	remaining binding	105%
COc1ncccc1-c1cnn2ccc(N3CCN(C(=O)OC(C)C)CC3)nc12	Casein kinase II subunit alpha (CSNK2A1, Homo sapiens, UniProt P68400)	binding, competition with immobilised ligand	1 µM	remaining binding	79%
Cn1cc(-c2cccc(N3CCc4c(sc5c4CC(C)(C)C5)C3=O)c2CO)cc(Nc2ccncn2)c1=O	Mast/stem cell growth factor receptor Kit (KIT, Homo sapiens, UniProt P10721, T670I)	enzyme activity, inhibitor	1 µM	inhibition	0%
CCCC[C@H]1CNCCN1C[C@@H]1CCCN1C[C@@H](Cc1ccc2ccccc2c1)N1CCN(CCC23CC4CC(CC(C4)C2)C3)[C@H]([C@@H](C)O)C1	Oprm1	ligand displacement, radioligand	0.5 µM, 1 h, pH 7.5, cell membranes	remaining binding	102%
Nc1ncc(-c2nc(N3CCOCC3)nc(N3CCOCC3)n2)c(C(F)F)n1	Mast/stem cell growth factor receptor Kit (KIT, Homo sapiens, UniProt P10721, A829P)	binding, competition with immobilised ligand	10 µM	remaining binding	80%
CC[C@@H](C)[C@@H]1CN([C@@H](CC2CCCCC2)CN2CCC[C@H]2CN2CCNC[C@@H]2CO)CCN1CCc1ccc(Cl)c(Cl)c1	Oprm1	ligand displacement, radioligand	0.5 µM, 1 h, pH 7.5, cell membranes	remaining binding	97.8%
Cn1cc(-c2cc(F)cc(N3CCn4c(cc5c4CCCC5)C3=O)c2CO)cc(Nc2ccc(N3CCN(C4COC4)CC3)cn2)c1=O	Phosphatidylinositol 4-kinase alpha (PI4KA, Homo sapiens, UniProt P42356)	enzyme activity, inhibitor	0.1 µM	inhibition	6%
CC(C)(C)c1nc2c(s1)c1nc(N)ncc1c1ccc(NS(=O)(=O)c3c(F)cccc3F)c(F)c12	Tau-tubulin kinase 1 (TTBK1, Homo sapiens, UniProt Q5TCY1)	enzyme activity, inhibitor, radiometric	1 µM	remaining activity	79%
CCN(CC)CCCC[C@H](NC(=O)[C@H](CC(C)C)NC(=O)[C@H](C)NC(=O)[C@H](Cc1ccccc1)NC(=O)c1ccc(C(C)(C)C)cc1)C(=O)N[C@@H](CO)C(=O)OC	5-hydroxytryptamine receptor 5A (HTR5A, Homo sapiens, UniProt P47898)	ligand displacement, radioligand	10 µM	remaining binding	93.1%
O=C(c1cc(O)c(O)c([N+](=O)[O-])c1)c1ccccc1F	Transthyretin (TTR, Homo sapiens, UniProt P02766)	binding, SPR	–	koff	0.132 s⁻¹
CC[C@@H](C)[C@@H]1CN([C@H](Cc2ccc3ccccc3c2)CN2CCC[C@H]2CN2CCNC[C@@H]2CO)CCN1CCc1ccc(Cl)c(Cl)c1	Oprm1	ligand displacement, radioligand	0.5 µM, 1 h, pH 7.5, cell membranes	remaining binding	98.4%
C#Cc1n[nH]c2c(-c3cn(C(C)c4ccccn4)c(=O)[nH]c3=O)cc(F)cc12 (stereo not shown)	Myosin light chain kinase, smooth muscle (MYLK, Homo sapiens, UniProt Q15746)	enzyme activity, inhibitor	1 µM	inhibition	4%
